Data on four compounds can be found in ChEMBL document CHEMBL5032515, “Dual Role of Phenyl Amides from Hempseed on BACE 1, PPARγ, and PGC-1α in N2a-APP Cells” (J Nat Prod, 2021).

Calls of active or inactive are those of the source. No cut-off for these calls is given here.

A short description of series [1]: Permeability of compound assessed as retention time by PAMPA-BBB assay. It counts as ADME. The method, boiled down:
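Qualitative PAMPA-BBB. The donor solution was 200 μg/mL (final) in 0.01 M PBS pH 7.4, made from a stock in 50% EtOH. The filter was coated with brain polar lipid plus cholesterol in n-dodecane, and the acceptor held PBS. Plates were incubated 4 h at 37 °C. Donor and acceptor solutions were analysed by UHPLC-UV (200–400 nm) in triplicate, and compounds were identified by retention time.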

Series [2] concerns N2a. Description: Cytotoxicity against mouse N2a-APP cells assessed as cell viability at 0.03 to 0.08 uM measured after 24 hrs by MTT assay. It counts as functional, cell-based. To be noted: dose 0.03-0.08 µM. The method, boiled down:
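N2a-APP cells were seeded at 1 × 10^4 cells/well and exposed for 24 h to 0.03–0.08 μM, with medium-alone controls. MTT (1 mg/mL) was added for 2 h at 37 °C and the formazan was dissolved in DMSO. Absorbance was read at 570 nm, corrected at 650 nm. Survival is given as % of untreated cells; mean ± SD, one-way ANOVA.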
A general note: Tetrazolium assays rely on reduction of a dye to a coloured formazan, in cell work by metabolically active cells.

For series [3], the system named is N2a. Description: Antialzheimer activity in mouse N2a-APP cells assessed as effect on […] expression at 0.03 to 0.08 uM measured after 24 to 48 hrs by RT-qPCR method. Type of series: functional, cell-based. To be noted: dose 0.03-0.08 µM, time 24-48 hrs. The method, boiled down:
(§1)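 Mutant APP-overexpressing N2a cells were grown in DMEM with 10% FBS and L-glutamine at 37 °C in 5% CO2. They were seeded in six-well plates at 5 × 10^5/mL (24 h) or 5 × 10^5/2 mL (48 h) and treated at 0.03–0.08 μM. Controls were pioglitazone 14 μM and medium alone. SYBR green qPCR used 20 ng cDNA, GAPDH/18S references and triplicate reactions; 2^−ΔΔCt; mean ± SD, n = 3.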
Background: Real-time PCR tracks product formation cycle by cycle.

Series [4] concerns N2a. Description: Cytotoxicity against mouse N2a-APP cells assessed as cell viability at 0.03 to 0.08 uM measured after 24 hrs by MTT assay. To be noted: dose 0.03-0.08 µM.
Series [5] concerns N2a. Description: Antialzheimer activity in mouse N2a-APP cells assessed as reduction of BACE-1 expression at 0.03 to 0.08 uM measured after 24 hrs by RT-qPCR method. It counts as functional, cell-based. To be noted: dose 0.03-0.08 µM. The method, boiled down:
as §1

Series [6] relates to N2a. Description: Antialzheimer activity in mouse N2a-APP cells assessed as reduction of BACE-1 expression at 0.03 to 0.08 uM measured after 48 hrs by RT-qPCR method. Type of series: functional, cell-based. Particulars: dose 0.03-0.08 µM. The method, boiled down: as §1
The test system of series [7] is N2a. Briefly: Antialzheimer activity in mouse N2a-APP cells assessed as increase of […] expression at 0.03 to 0.08 uM measured after 24 hrs by RT-qPCR method. Type of series: functional, cell-based. To be noted: dose 0.03-0.08 µM. The method, boiled down: as §1
The test system of series [8] is N2a. Description: Antialzheimer activity in mouse N2a-APP cells assessed as increase of […] expression at 0.03 to 0.08 uM measured after 48 hrs by RT-qPCR method. Type of series: functional, cell-based. Particulars: dose 0.03-0.08 µM. Put shortly:
as §1

Series [9] relates to N2a. Briefly: Antialzheimer activity in mouse N2a-APP cells assessed as up-regulation of PGC-1alpha expression at 0.03 to 0.08 uM measured after 24 to 48 hrs by RT-qPCR method. Type of series: functional, cell-based. To be noted: dose 0.03-0.08 µM, time 24-48 hrs. The method, boiled down: as §1

Take `O=C(NCCc1ccc(O)cc1)c1cc2cc(O)c(O)cc2c(-c2ccc(O)c(O)c2)c1C(=O)NCCc1ccc(O)cc1`: the Retention_time in series [1] stood at 28.07 min.

Regarding `O=C(/C=C/c1ccc(O)cc1)NCCc1ccc(O)cc1` [N-P-COUMAROYL TYRAMINE], the Retention_time in [1] stood at 27.32 min. Moreover, the outcome in the series with N2a [2], with N2a [3] and with N2a [4] was inactive.

Regarding `O=C(/C=C/c1ccc(O)c(O)c1)NCCc1ccc(O)cc1`, the Retention_time in [1] was found to be 24.08 min. The result in the series with N2a [2] and with N2a [4] was inactive. In addition, the result with N2a [5], with N2a [6], in the series with N2a [7], in the series on N2a [8] and in the series on N2a [9] was Active.

Regarding `COc1cc(/C=C/C(=O)NCCc2ccc(O)cc2)ccc1O` [N-TRANS-FERULOYL TYRAMINE], the Retention_time in series [1] was determined as 28.42 min.
